≈ marks a conversion by molar mass, not a printed value.
How the values were obtained:
Streptococcus pneumoniae [1] = test: Antibacterial activity against Streptococcus pneumoniae infected in CD1 mouse pneumonia model assessed as lung bacterial load at 25 mg/kg, sc administered at 1 and 4 hrs after bacterial challenge measured 24 hrs post infection (reference value: 2.69x10^8 CFU/ml); conditions: route subcutaneous
Streptococcus pneumoniae [2] = test: Antibacterial activity against Streptococcus pneumoniae infected in CD1 mouse pneumonia model assessed as lung bacterial load at 12.5 mg/kg, sc administered at 1 and 4 hrs after bacterial challenge measured 24 hrs post infection (reference value: 2.69x10^8 CFU/ml); conditions: route subcutaneous
Streptococcus pneumoniae [3] = test: Antibacterial activity against Streptococcus pneumoniae infected in CD1 mouse pneumonia model assessed as lung bacterial load at 6.25 mg/kg, sc administered at 1 and 4 hrs after bacterial challenge measured 24 hrs post infection (reference value: 2.69x10^8 CFU/ml); conditions: route subcutaneous
Staphylococcus aureus [4] = test: Antibacterial activity against Staphylococcus aureus 42 in absence of 1% bovine pulmonary surfactant by CLSI method; assay type: functional; conditions: Staphylococcus aureus, 42, Pulmonary surfactant
Summary of the method: (§1)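 Broth MIC in Mueller-Hinton broth with 50 mg/liter CaCl2, run with or without 1% bovine pulmonary surfactant, following CLSI methods. Colonies came from frozen stocks streaked on sheep-blood tryptic soy agar (37°C, ~24 h). Incubation was at 37°C with rotation at 200 rpm. The ratio is MIC with surfactant divided by MIC without.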

Staphylococcus aureus [5] = test: Antibacterial activity against daptomycin sensitive and methicillin susceptible Staphylococcus aureus 42 by CLSI method; assay type: functional
Summary of the method: (§2)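 MICs were determined by CLSI broth methods in Mueller-Hinton broth with 50 mg/liter CaCl2, with or without 1% bovine pulmonary surfactant. Inocula came from single colonies streaked from glycerol stocks onto blood agar and grown at 37°C for ~24 h. Cultures were incubated at 37°C with rotation at 200 rpm.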

Enterococcus faecium [6] = test: Antibacterial activity against daptomycin resistant Enterococcus faecium 384 by CLSI method; assay type: functional
Summary of the method: as §2

Staphylococcus aureus [7] = test: Ratio of MIC for Staphylococcus aureus 42 in presence of 1% bovine pulmonary surfactant to MIC for Staphylococcus aureus 42 in absence of 1% bovine pulmonary surfactant; assay type: functional
Summary of the method: as §1

Staphylococcus aureus [8] = test: Antibacterial activity against daptomycin sensitive and methicillin resistant Staphylococcus aureus MW2 by CLSI method; assay type: functional
Summary of the method: as §2

Streptococcus pneumoniae [9] = test: Antibacterial activity against daptomycin sensitive Streptococcus pneumoniae 402 by CLSI method; assay type: functional
Summary of the method: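 S. pneumoniae MIC in CaCl2-supplemented Mueller-Hinton broth (50 mg/liter) with 5% lysed horse blood, following CLSI methods. Colonies were grown on sheep-blood agar at 37°C under 5% CO2. Assay incubation was at 37°C under 5% CO2 without aeration.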

Staphylococcus aureus [10] = test: Antibacterial activity against daptomycin resistant Staphylococcus aureus 1695 by CLSI method; assay type: functional
Summary of the method: as §2

Staphylococcus aureus [11] = test: Antibacterial activity against Staphylococcus aureus 42 in presence of 1% bovine pulmonary surfactant by CLSI method; assay type: functional; conditions: Staphylococcus aureus, 42, Pulmonary surfactant
Summary of the method: as §1

Enterococcus faecalis [12] = test: Antibacterial activity against daptomycin sensitive Enterococcus faecalis 201 by CLSI method; assay type: functional
Summary of the method: as §1

Enterococcus faecalis [13] = test: Antibacterial activity against daptomycin resistant Enterococcus faecalis 312 by CLSI method; assay type: functional
Summary of the method: as §2

Staphylococcus aureus [14] = test: Antibacterial activity against methicillin resistant Staphylococcus aureus 1616 by CLSI method; assay type: functional
Summary of the method: as §2

Enterococcus faecium [15] = test: Antibacterial activity against daptomycin sensitive Enterococcus faecium 14 by CLSI method; assay type: functional
Summary of the method: as §1

Escherichia coli = test: Antibacterial activity against imp4213 mutant Escherichia coli BAS849 by CLSI method; assay type: functional
Summary of the method: as §2

Staphylococcus aureus [16] = test: Antibacterial activity against daptomycin sensitive and methicillin resistant Staphylococcus aureus 399 by CLSI method; assay type: functional
Summary of the method: as §2

Row | Structure (SMILES) | CFU/ml (Streptococcus pneumoniae [1]) | CFU/ml (Streptococcus pneumoniae [2]) | CFU/ml (Streptococcus pneumoniae [3]) | MIC (Staphylococcus aureus [4]) | MIC (Staphylococcus aureus [5]) | MIC (Enterococcus faecium [6]) | Ratio (Staphylococcus aureus [7]) | MIC (Staphylococcus aureus [8]) | MIC (Streptococcus pneumoniae [9]) | MIC (Staphylococcus aureus [10]) | MIC (Staphylococcus aureus [11]) | MIC (Enterococcus faecalis [12]) | MIC (Enterococcus faecalis [13]) | MIC (Staphylococcus aureus [14]) | MIC (Enterococcus faecium [15]) | MIC (Escherichia coli) | MIC (Staphylococcus aureus [16])
1 | CN[C@H](CC(C)C)C(=O)N[C@H]1C(=O)N[C@@H](CC(N)=O)C(=O)N[C@H]2C(=O)N[C@H]3C(=O)N[C@H](C(=O)N[C@H](C(=O)O)c4cc(O)cc(O)c4-c4cc3ccc4O)[C@H](O)c3ccc(c(Cl)c3)Oc3cc2cc(c3O[C@@H]2O[C@H](CO)[C@@H](O)[C@H](O)[C@H]2O[C@H]2C[C@](C)(N)[C@H](O)[C@H](C)O2)Oc2ccc(cc2Cl)[C@H]1O [VANCOMYCIN] | 9 | 285000 | 1.81e+07 |  |  |  |  |  |  |  |  |  |  |  |  |  | 
2 | CCCCCCCCCC(=O)N[C@@H](Cc1c[nH]c2ccccc12)C(=O)N[C@H](CC(N)=O)C(=O)N[C@@H](CC(=O)O)C(=O)N[C@@H]1C(=O)NCC(=O)N[C@@H](CCCN)C(=O)N[C@@H](CC(=O)O)C(=O)N[C@H](C)C(=O)N[C@@H](CC(=O)O)C(=O)NCC(=O)N[C@H](CO)C(=O)N[C@@H]([C@H](C)CC(=O)O)C(=O)N[C@@H](CC(=O)c2ccccc2N)C(=O)O[C@@H]1C |  |  |  | 0.5 µg/mL (≈ 0.309 µM) | 1 µg/mL (≈ 0.617 µM) | 32 µg/mL (≈ 19.7 µM) | 128 | 1 µg/mL (≈ 0.617 µM) | 0.25 µg/mL (≈ 0.154 µM) | 4 µg/mL (≈ 2.47 µM) | 64 µg/mL | 2 µg/mL (≈ 1.23 µM) | 128 µg/mL (≈ 79 µM) | 16 µg/mL (≈ 9.87 µM) | 2 µg/mL (≈ 1.23 µM) | 128 µg/mL (≈ 79 µM) | 0.5 µg/mL (≈ 0.309 µM)
3 | CC[C@H](C)[C@@H]1NC(=O)[C@H]([C@H](C)CC(=O)O)NC(=O)[C@@H](CC(N)=O)NC(=O)CNC(=O)[C@@H]([C@H](OC)C(=O)O)NC(=O)[C@@H](CO)NC(=O)[C@H](CC(=O)O)NC(=O)[C@H](C)NC(=O)CN(C)C(=O)[C@@H](NC(=O)[C@@H](NC(=O)[C@@H](CCC(=O)O)NC(=O)[C@H](Cc2c[nH]c3ccccc23)NC(=O)CCCCCCCC(C)C)[C@H](O)C(N)=O)[C@H](C)OC1=O |  |  |  | 1 µg/mL (≈ 0.613 µM) | 1 µg/mL (≈ 0.613 µM) | 32 µg/mL (≈ 19.6 µM) | 16 | 0.5 µg/mL (≈ 0.306 µM) | 0.25 µg/mL (≈ 0.153 µM) | 4 µg/mL (≈ 2.45 µM) | 16 µg/mL | 4 µg/mL (≈ 2.45 µM) | 128 µg/mL (≈ 78.4 µM) | 8 µg/mL (≈ 4.9 µM) | 4 µg/mL (≈ 2.45 µM) | 16 µg/mL (≈ 9.81 µM) | 1 µg/mL (≈ 0.613 µM)
